Compound activity deposited in PubChem by several laboratories.
Shown are actives, neighbours in structure and some others; about 2.6% of the full set was active somewhere.
SENP8 block-1: inhibitors of human SENP8 protease | purified SENP8, Z-RLRGG-aminoluciferin cleavage, luminescence | AID 2540 | inhibition, % at 10 µM | hit rate 1.2% among 330,000; in the data active = inhibition above about 50%
Target sequence (Q96LD8 whole entry, looked up): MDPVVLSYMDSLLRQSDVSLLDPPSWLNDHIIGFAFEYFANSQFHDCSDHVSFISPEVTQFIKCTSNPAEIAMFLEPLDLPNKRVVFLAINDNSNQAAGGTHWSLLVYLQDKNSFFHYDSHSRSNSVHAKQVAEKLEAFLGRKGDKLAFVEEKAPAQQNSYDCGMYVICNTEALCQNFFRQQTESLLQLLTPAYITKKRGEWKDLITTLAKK
SENP1 FRET inh: SENP1 (human) catalytic domain inhibition; Q9P0U3; recombinant SENP1 catalytic domain, CyPet-SUMO1-YPet FRET cleavage; inhibition, % at 10 µM; hit rate 0.21% among 360,000; AID 624204;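 active = inhibition at least 30% at 10 µM, raw YFP signal under a set limit, fluorescence ratio 0.5 to 1.5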;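 also: 0% = enzyme with DMSO and 100% = no enzyme wells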
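material = recombinant human SENP1 catalytic domain, His6-tagged | quantity = 20 pM enzyme | reagent = 25 nM SUMO1 FRET substrate | compound dosing = 10 µM single point, 0.5% DMSO | timing = 50 min enzyme reaction, room temperature, light-protected | detection = FRET, CFP and YFP emission | control set = no-enzyme low, enzyme-DMSO high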
SENP6 inh: inhibitors of human SENP6 protease; AID 2599; Q9GZR1; hit rate 1.8% among 330,000; Recombinant SENP6 catalytic domain, aminoluciferin luminescence; inhibition, % at 10 µM;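 active = inhibition above about 50% at the single tested dose, limit read from the data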;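 also: plate controls were DMSO wells with enzyme for no effect and DMSO wells lacking enzyme for full effect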
SENP7 block: SENP7 protease inhibition; Q9BQF6; recombinant SENP7, Z-RLRGG-aminoluciferin luminescence, 40 min; inhibition, % at 5 µM; hit rate 1.5% among 330,000;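 active = inhibition above about 50% at the single test dose, limit read from the data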;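 also: plate controls were DMSO with enzyme for no effect and no enzyme buffer wells for full effect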
SENP8 block-2: inhibitors of human SENP8 protease; inhibition, % at 20 µM; recombinant SENP8, Nedd8 substrate fluorescence; hit rate 0.64% among 360,000; AID 602440; in the data active = inhibition mostly above about 40%, no sharp cut-off; inactive = mostly below about 27%
Platelet DG rel: modulates dense granule release in human platelets; human platelet-rich plasma, SFLLRN dense granule ATP release, luminescence; inhibition, %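 (compounds screened at 7.5 µM in platelet-rich plasma)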; hit rate 0.22% among 300,000; AID 1663;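 active = mean replicate score, as percent of positive control, at or above 50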
SENP8 confirm: confirmation of human SENP8 protease inhibitors; AID 488912; shares compounds with SENP7 block; hit rate 40% among 6,200; Recombinant SENP8, Z-RLRGG-aminoluciferin luminescence, 60 min; inhibition, % at 12.5 µM;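 active = mean inhibition across replicates above about 50%, limit read from the data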
SENP6 conf: confirmation of human SENP6 protease inhibitors; inhibition, % at 12.5 µM; hit rate 58% among 6,200; recombinant SENP6, Z-RLRGG-aminoluciferin luminescence; shares compounds with SENP7 block
SENP7 conf: confirmation of human SENP7 protease inhibitors; hit rate 69% among 6,200; shares compounds with SENP7 block; recombinant SENP7, Z-RLRGG-aminoluciferin luminescence, 40 min; AID 488917; inhibition, % at 12.5 µM
Casp3 SENP sel: caspase-3 inhibition (SENP selectivity assay) | shares compounds with SENP7 block | purified caspase-3, Z-DEVD-aminoluciferin luminescence, 60 min | inhibition, % at 12.5 µM | hit rate 60% among 6,200 | AID 488918;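 active = mean inhibition above about 50%, limit read from the data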;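 also: plate controls were enzyme with DMSO for no effect and wells without caspase-3 for full effect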
Target sequence (P42574 28-227 limits assumed): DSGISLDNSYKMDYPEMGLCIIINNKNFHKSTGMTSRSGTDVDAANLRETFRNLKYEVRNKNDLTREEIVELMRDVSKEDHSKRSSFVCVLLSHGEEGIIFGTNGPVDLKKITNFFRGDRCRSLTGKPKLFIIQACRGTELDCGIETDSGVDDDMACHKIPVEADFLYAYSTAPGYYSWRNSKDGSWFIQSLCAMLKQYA
SENP luc ctr: counter-screen for SENP inhibitors: luminescence interference. shares compounds with SENP7 block. Pre-incubated SENP8/Z-RLRGG-aminoluciferin, luciferase luminescence interference. inhibition, % at 12.5 µM. hit rate 39% among 6,200;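 active = mean inhibition above about 50% when retested at one dose, limit read from the data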;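 also: plate controls were DMSO wells with completed reaction for no effect and substrate without enzyme for full effect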
* = called active by the depositor; i = inactive; . = no result given.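 The calls were made as follows, unless noted: active = mean inhibition above about 50% in the one-dose retest (limit read from the data); inactive = the rest.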

SMILES	SENP8 block-1	SENP1 FRET inh	SENP6 inh	SENP7 block	SENP8 block-2	Platelet DG rel	SENP8 confirm	SENP6 conf	SENP7 conf	Casp3 SENP sel	SENP luc ctr
O=C(CN1C(=O)C2CC=CCC2C1=O)Nc1nnc(C2CC2)s1 (stereo not drawn)	-2	1	-10	3	13	.	.	.	.	.	.
Cc1nn(C(=O)c2cccs2)c(N)c1-c1ccccc1	-3	2	29	1	2	47	.	.	.	.	.
CCC(=O)NC(=S)Nc1ccc(-c2nc3ccc(C)cc3s2)cc1	8	-12	-4	14	-203	10	.	.	.	.	.
Cc1cccnc1Nc1nc(-c2ccccc2)cs1	92*	-2	97*	97*	-6	22	0	96*	102*	82*	74*
O=C(O)C(=O)Nc1nc(-c2ccc3c(c2)OCCO3)cs1	44	3	73*	24	-23	21	67*	66*	89*	88*	76*
COc1ccc(-c2csc(NC(=O)c3ccccc3F)c2C(=O)O)cc1	60*	2	68*	18	-43	3	14	73*	90*	75*	76*
O=C1CC(c2ccc3c(c2)OCCO3)Oc2ccccc21 (stereo not drawn)	0	1	7	9	2	0	.	.	.	.	.
CCCc1[nH]n(-c2nc3ccccc3s2)c(=O)c1C=NCCCN(CC)CC	42	2	68*	40	13	-11	49	22	33	60*	57*
CCN(C(=O)CSc1ccc2ccccc2n1)C1CCCCC1	-15	3	-11	-8	5	.	.	.	.	.	.
CC1CCCC(NC(=O)NC(=O)COC(=O)c2ccc(O)cc2O)C1C (stereo not drawn)	-17	0	-15	-9	3	.	.	.	.	.	.
CCCc1cc(C(=O)Nc2ccc(F)c(Cl)c2)no1	90*	1	93*	93*	12	6	92*	93*	100*	89*	82*
O=C(CC1Nc2cccc3cccc(c23)NC1=O)Nc1ccccc1 (stereo not drawn)	2	-28	87*	53*	-106	-7	8	10	-5	-1	-2
O=C(Nc1ccc2ccccc2n1)c1ccccc1Cl	89*	0	88*	95*	5	4	94*	94*	102*	94*	33
COc1ccccc1-c1cnc(C(O)c2ccc(Cl)cc2)[nH]1 (stereo not drawn)	.	1	.	.	4	.	.	.	.	.	.
CC1CCc2c(sc(NC(=O)c3cccs3)c2C(=O)O)C1 (stereo not drawn)	76*	2	88*	-4	-28	-5	86*	86*	92*	66*	86*
OCCN1CCN(c2cc(C(F)(F)F)nc3c(F)cccc23)CC1	-5	2	-11	-6	14	0	.	.	.	.	.
O=C(Nc1cccnc1)c1cc(-c2ccc(Br)cc2)on1	36	1	29	84*	15	-29	19	19	31	30	5
CC(C)(C)c1ccc(S(=O)(=O)N2CCNC(=O)C2)cc1	3	1	13	-8	3	.	.	.	.	.	.
O=C(COC(=O)c1ccco1)NCc1ccc2c(c1)OCO2	-3	2	58*	5	10	4	-4	-6	-8	2	-3
N/C(=N\OC(=O)c1ccc(Cl)cc1)c1ccccn1	97*	4	94*	99*	8	52*	88*	99*	103*	98*	79*
Nc1ccc2c(c1)C(=O)c1ccccc1C2=O	31	2	53*	4	9	-9	55*	50*	80*	54*	8
Cc1ccc(NC2=C(N3CCOCC3)C(=O)c3ccccc3C2=O)cc1	68*	-124	80*	35	71*	-5	72*	83*	72*	88*	29
COc1ccc2c(c1)oc(=O)c1ccccc12	2	-1	-5	-9	-1	0	.	.	.	.	.
Cc1nc2sc3c(c2c(=O)o1)CCCC3	-2	1	-4	-7	6	6	.	.	.	.	.
CCCCc1ccc(NC(=S)N2CCN(c3ccccn3)CC2)cc1	-2	25	17	-2	-2	-2	.	.	.	.	.
SMILES	SENP8 block-1	SENP1 FRET inh	SENP6 inh	SENP7 block	SENP8 block-2	Platelet DG rel	SENP8 confirm	SENP6 conf	SENP7 conf	Casp3 SENP sel	SENP luc ctr
O=C(Oc1cccc(-c2cnc3ccccc3n2)c1)c1ccco1	59*	-2	60*	52*	-17	-1	18	45	76*	61*	13
Brc1ccc(-c2cnc(-c3cccs3)o2)cc1	41	-1	69*	62*	-370	2	56*	67*	86*	36	47
COc1ccc(-c2csc(N3C(=N)SCC3=O)n2)cc1	80*	2	74*	9	21	-6	20	12	17	18	0
O=[N+]([O-])c1ccc(N=NNc2ccccc2)cc1	29	1	59*	40	-7	0	48	49	75*	17	25
S=C(Nc1cccc2ccccc12)Nc1cccc2ccccc12	.	-26	.	.	i	.	.	.	.	.	.
O=c1cc(N2CCCCCC2)[nH]c(=O)n1-c1ccc(Cl)cc1	3	0	-6	2	15	5	.	.	.	.	.
NS(=O)(=O)c1ccc(N/C=C/C(=O)c2ccc(Br)cc2)cc1	0	-75	-6	3	-285	5	.	.	.	.	.
Cc1cccc(NC(=S)NNC(=O)c2sccc2C)c1	43	-1	83*	65*	-14	-4	56*	56*	75*	67*	64*
COc1ccc(/C=N/NC(=O)c2ccc[nH]2)cc1	77*	1	79*	88*	6	.	75*	74*	95*	92*	84*
COC/C=C/C1=CC2=CC(=O)C(C)(OC(=O)c3cnc4ccccc4n3)C(=O)C2=CN1c1ccccc1 (stereo not drawn)	64*	.	3	1	.	1	12	11	6	4	0
COc1ccc(C(=O)/C=C/Nc2cccc(O)c2)cc1	88*	-37	93*	85*	-159	55*	96*	97*	102*	91*	91*
